Measurements reported in PubChem BioAssay AID1230 (PCMD, 2008).
In all, about 210,000 compounds went through this assay and about 220 (0.1%) were called active. The sample as a whole holds a higher share of actives than the screen did. Values without a mark were called inactive.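 How the source made its calls: active means signal enhancement of 30% or more; inactive means the rest.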

Molecular target: E3 ubiquitin-protein ligase Mdm2 (Homo sapiens) (UniProt Q00987)
Test: increase of MDM2 autoubiquitination reporter luminescence – cell-based, 1536-well, MDM2 E3 ligase inhibitor project, primary screen (AID 1230);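 further: luminescence tracks abundance of the self-degrading MDM2-luciferase fusion protein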
Settings: cell-based MDM2 ubiquitination luciferase reporter, 2 h; at 5 µM; active compounds read high; 0 = plate control, 100 = twice control, blank-subtracted
How it was run: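 Assay system: stable mammalian line carrying autodegrading MDM2–luciferase fusion reporter; amount: 2000 cells seeded into each well; buffer or medium: DMEM; benchmarks: plate control and blank wells; signal: luciferase luminescence; timing: 2 h compound exposure at 37 °C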

Chain of E3 ubiquitin-protein ligase Mdm2 (Homo sapiens) (Q00987 whole entry, looked up, the tested form may be a part): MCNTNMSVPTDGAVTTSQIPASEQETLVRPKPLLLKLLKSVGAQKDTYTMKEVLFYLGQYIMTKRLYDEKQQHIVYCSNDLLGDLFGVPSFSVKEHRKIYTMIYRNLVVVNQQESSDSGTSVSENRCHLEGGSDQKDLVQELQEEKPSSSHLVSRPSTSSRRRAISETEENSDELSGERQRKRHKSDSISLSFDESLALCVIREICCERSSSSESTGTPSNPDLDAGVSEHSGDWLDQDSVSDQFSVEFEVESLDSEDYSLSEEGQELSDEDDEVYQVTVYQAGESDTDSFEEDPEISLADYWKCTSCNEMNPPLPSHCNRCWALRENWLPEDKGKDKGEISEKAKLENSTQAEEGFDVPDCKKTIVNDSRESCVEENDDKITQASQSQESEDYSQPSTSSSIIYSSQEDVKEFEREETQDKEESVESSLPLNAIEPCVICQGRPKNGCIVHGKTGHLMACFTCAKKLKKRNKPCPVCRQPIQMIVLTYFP

SMILES | signal enhancement
CC1CN(c2nc(Nc3ccccc3)nc(N)c2[N+](=O)[O-])CC(C)O1 (stereo unspecified) | -20.6%
CC(=O)c1ccc2c(c1)OCCOCCOc1ccc(C(C)=O)cc1OCCOCCO2 | -8.95%
Cc1ccc(S(=O)(=O)NC(=O)N2CCCN(Cc3ccc(F)cc3)CC2)cc1 | -8.58%
O=C1N=C(N2CCc3ccccc3C2)S/C1=C\c1ccc(O)cc1 | -10.4%
Cn1c(CSCC(=O)Nc2ccccc2)nnc1SCc1ccccc1 | -7.31%
CC(C)(C)c1cc(P(=O)(c2ccccc2)c2ccccc2)ccc1O | -14%
O=C(CCC(=O)OCc1ccc(Cl)cc1)Nc1ccccc1 | -8.79%
CCC/C(C)=N\Nc1nc2c(c(=O)n(C)c(=O)n2C)n1C | -9.83%
Cc1nnc(C)c2c(C)n(N)c(C)c12 | -11.1%
COc1ccccc1OCC(=O)O/N=C(\N)c1ccccn1 | -10.7%
O=c1cc(CCl)nc2scc(-c3ccccc3)n12 | -0.33%
Clc1cccc(CN2COc3c(cc(Cl)c4cccnc34)C2)c1 | 46.8% (active)
Clc1ccc(C[n+]2cc(-c3ccc(Cl)cc3)n3c2CCC3)cc1 | -12.4%
O=S(=O)(c1ccccc1)N1CN(Cc2ccc(F)cc2)c2nc3ccccc3nc21 | -0.23%
COc1ccc(CNC(=O)C(Cc2ccccc2)n2cccc2)cc1 (stereo unspecified) | -4.92%
COc1ccccc1C1CCN(c2ccc([N+](=O)[O-])cn2)CC1 | -10.5%
Cn1c(=NC(=O)c2ccc3c(c2)OCCO3)sc2cc(S(C)(=O)=O)ccc21 | 37% (active)
Cn1cccc1/C=N/NC(=O)CNc1cccc2ccccc12 | -9.96%
CCO[C@@H]1OC(C(=O)NC2CC2)=C[C@H](C)[C@H]1CCCO | -12.6%
CCS(=O)(=O)Nc1cc(C(=O)OC)ccc1C(=O)OC | -8.23%
O=C(CSc1nnnn1-c1ccc(O)cc1)c1ccc(F)cc1 | -12.1%

SMILES | signal enhancement
CCCC(=O)Nc1nnc(-c2ccccc2)o1 | -6.24%
FC(F)(F)c1nc(-c2ccccc2)ncc1-c1nnnn1-c1ccccc1 | -9.19%
Nc1ccc(-c2nnc(-c3ccc(-c4ccccc4)cc3)o2)cc1 | -17.1%
C/C(=N\NC(=O)c1cccnc1)c1ccc(-c2ccccc2)cc1 | -9.97%
O=C(CNCc1ccc(Cl)cc1)Nc1cccc(C(=O)O)c1 | 35.7% (active)
CCOC(=O)CC1C(=O)NCCN1c1nc2c(C)cccn2c(=O)c1/C=C1\SC(=S)N(C(C)CC)C1=O (stereo unspecified) | -24.8%
O=C(Nc1cccc(Cl)c1)Nc1nnc(-c2ccccc2)o1 | -7.54%
C/C(=N/Nc1nc(-c2ccccc2)c(CC(=O)O)s1)c1ccccc1 | -20.1%
CCc1ccccc1N1CN(Cc2ccco2)CNC1=S | 2.19%
Cc1ccc(/C=C/C(=O)O)cc1S(=O)(=O)N1CCC(Cc2ccccc2)CC1 | -0.26%
COc1ccc(NC(=O)/C(Cl)=C(/Cl)S(=O)Cc2ccc(C)cc2)cn1 (stereo unspecified) | 72.4% (active)
CCc1cc2c(=O)c(-c3nc4ccccc4n3C)c(CCCC(=O)O)oc2cc1OC(=O)C(C)(C)C | 32.3% (active)
C/C(=N\NC(=O)c1nc(C)cc(C)n1)c1ccccc1 | -2.38%
Cc1cc(OC(=O)c2ccccc2)c([N+](=O)[O-])c(=O)[nH]1 | 39.8% (active)
Cc1cc(NC(=O)OC(C)C)ccc1-c1ccc(NC(=O)OC(C)C)cc1C | 0.08%
Cc1onc(-c2ccc(Cl)cc2)c1-c1ccnn1S(=O)(=O)c1ccc(Cl)cc1 | -0.58%
NC(=O)CC(NC(=O)Cc1cccc2ccccc12)c1ccc(NCc2cc(F)ccc2F)c([N+](=O)[O-])c1 (stereo unspecified) | 5.13%
COc1cc(C(CCN2CCN(c3ccccc3)CC2)c2c(OC)cc(OC)c3ccc(=O)oc23)cc(OC)c1OC (stereo unspecified) | 17.2%
Cn1ccc(=NC=C(C#N)C#N)c2ccccc21 | 30.3% (active)
CCN(CC)CCn1cnc2c1c(=O)n(CCOC(=O)c1cc(OC)c(OC)c(OC)c1)c(=O)n2C | 2.01%
CCOC(=O)Cn1c(N)c(C(=O)OC)sc1=S | -0.11%

SMILES | signal enhancement
CS(=O)(=O)c1ccc2nnn(OCC(=O)Nc3cccc(C#N)c3)c2c1 | -16.9%
COc1ccc(Cc2cc(-c3ccc(F)cc3)n[nH]c2=O)cc1 | -10.5%
O=C(NCCCN1CCN(c2ccccc2F)CC1)C1CCC(=O)N1C1CCCCC1 (stereo unspecified) | -15.4%
CC(C)C[C@H](CO)Nc1nc(N(C)c2cccc(Cl)c2)c2ncn(C(C)C)c2n1 | 10%
CCCN(CCC)C(=S)Nc1cc(C(=O)OC)ccc1C(=O)OC | 39.1% (active)
CCOc1c(Nc2cccc(Cl)c2)c(=O)c1=O | -2.35%
O=C1NC[C@@H](Cc2ccc(O)cc2)N(CCc2cccc(F)c2)C1=O | 10.9%
CCCSc1ncccc1C(=O)O | -7.45%
O=c1[nH]n(-c2cccc(Cl)c2)c2ncccc12 | -4.4%
COc1c(N2CCN(C(=S)Nc3ccccc3F)C(C)C2)c(F)cc2c(=O)c(C(=O)O)cn(C3CC3)c12 (stereo unspecified) | 0.25%
Cc1cccc(C)c1Nc1c(-c2ccccc2O)nc2ncccn12 | -18.4%
COc1cc(C=O)ccc1Oc1nnnn1-c1ccccc1 | -12.6%
CCOC(=O)/C=C/CN(C(=O)OC(C)(C)C)S(=O)(=O)N1CC=CC1 | 1.19%
O=C(NNC(=S)Nc1ccc(F)cc1)[C@H]1C[C@@H]1c1ccccc1 | -1.61%
O=C1CCCCC1C(=O)c1ccccc1 (stereo unspecified) | -74.7%
S=C(NNC(=S)NC1CC2CCC1C2)NC1CC2C=CC1C2 (stereo unspecified) | -3.28%
Cc1cc(=O)oc2cc(OCCC[n+]3ccccc3)ccc12 | -9.35%
Cc1cccc(N(C)C(=O)c2cc3c(=O)[nH]c4ccc(C)cc4c3s2)c1 | 2.91%
COC(=O)C1=C(N)Oc2cc(C)[nH]c(=O)c2C1c1ccc(Cl)cc1 (stereo unspecified) | -10.2%
